Measurements: article PMC3117328 (Chemistry & biology, 2009)

Columns and labels:
[1] = molecular target: EF-G GTPase (70S ribosomes) (Escherichia coli, UniProt P0A7J7); assay: EF-G GTPase Pi release assay with MDCC-labeled PBP; type: biochemical
[2] = test system: Escherichia coli in vitro coupled transcription-translation (GFP synthesis); assay: In vitro coupled transcription-translation; type: biochemical; conditions: 5 µM ThS, 5 µM NoS, 25 µM GE2270T (Figure 4)
Method in brief: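 E. coli lysate-based coupled transcription-translation system expressing GFP, ribosomes ~2 µM, run with or without test compound. After reaction, samples are moved to microtiter plates. GFP fluorescence is imaged on a laser scanner with blue-laser excitation and quantified from the images, with inhibition taken against the no-antibiotic reaction.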

[3] = molecular target: IF2 (70S initiation complex formation) (Escherichia coli, UniProt P0A7J7); assay: IF2^Cy3 fluorescence change assay; type: biochemical; conditions: ThS, NoS at 1.5 µM (Figure 2A); precursors in dose response screen
[4] = background statement, no reference given; cited from earlier work
[5] = molecular target: EF-G GTPase (E. coli 70S ribosomes) (Escherichia coli, UniProt P0A7J7); type: biochemical; conditions: compound 1 µM; 30 nM 70S ribosomes, 20 µM GTP, 60 nM protein
Chain of EF-G GTPase (E. coli 70S ribosomes) (P0A7J7 2-142): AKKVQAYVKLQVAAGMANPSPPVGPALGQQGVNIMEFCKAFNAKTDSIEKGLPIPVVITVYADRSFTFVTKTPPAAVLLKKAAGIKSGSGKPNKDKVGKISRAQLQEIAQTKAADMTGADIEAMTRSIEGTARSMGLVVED

Chain of EF-G GTPase (70S ribosomes) (P0A7J7 2-142): as above
Chain of IF2 (70S initiation complex formation) (P0A7J7 2-142, one chain of several): as the sequence (P0A7J7 2-142) above

Molecule	EC50 [1] [nM]	inhibition of GFP synthesis in the in vitro TT assay [2]	inhibition of the IF2^Cy3 fluorescence increase on 70SIC formation (in words) [3]	bioavailability [4]	inhibition of EF-G GTPase activity (Malachite Green) [5]
C/C=C(\NC(=O)c1csc(-c2csc(-c3ccc4c(n3)-c3csc(n3)[C@H]([C@@H](C)O)NC(=O)c3csc(n3)[C@H](C(C)C)NC(=O)c3csc(n3)/C(=C/C)NC(=O)[C@H]([C@@H](C)O)NC(=O)c3csc-4n3)n2)n1)C(=O)NC[C@@H](C)O [MiC, micrococcin]	110	–	–	–	–
C=C(NC(=O)c1csc(-c2nc3c(cc2O)-c2nc(cs2)C(=O)N[C@@H]([C@@H](C)O)C(=O)N/C(=C\C)c2nc(cs2)C(=O)N[C@H]2C[C@H](O)C(=O)OCc4cccc5[nH]c(c(C)c45)C(=O)SC[C@H](NC(=O)c4csc2n4)c2nc-3cs2)n1)C(N)=O [NoS, nosiheptide]	40	potent inhibitors	inhibited	–	–
C=C(NC(=O)C(=C)NC(=O)c1csc(C2=N[C@@H]3c4csc(n4)[C@H]4NC(=O)c5csc(n5)[C@H]([C@](C)(O)[C@@H](C)O)NC(=O)[C@H]5CSC(=N5)/C(=C/C)NC(=O)[C@H]([C@@H](C)O)NC(=O)c5csc(n5)[C@]3(CC2)NC(=O)[C@H](C)NC(=O)C(=C)NC(=O)[C@H](C)NC(=O)[C@H]([C@@H](C)CC)N[C@@H]2C=Cc3c([C@H](C)O)cc(nc3[C@H]2O)C(=O)O[C@@H]4C)n1)C(N)=O [ThS, thiostrepton]	–	potent inhibitors	inhibited	poor	almost completely abolished
GE2270T	–	potent inhibitors	–	–	–
